Results reported in ChEMBL document CHEMBL1140366, “Novel P1 chain-extended HIV protease inhibitors possessing potent anti-HIV activity and remarkable inverse antiviral resistance profiles” (Bioorg Med Chem Lett, 2005).

Key:
[1] = test system: Human immunodeficiency virus; experiment: Inhibitory concentration against protease inhibitor-resistant mutant Human immuno deficiency virus (D545701) was determined in an MT-4 cell line; conditions: Human immunodeficiency virus 1, MT4
[2] = test system: Human immunodeficiency virus; experiment: Inhibitory concentration against wild type Human immuno deficiency virus (HXB2) was determined in an MT-4 cell line; type: functional, organism-based; conditions: Human immunodeficiency virus 1, MT4
[3] = test system: Human immunodeficiency virus; experiment: Inhibitory concentration against protease inhibitor-resistant mutant Human immuno deficiency virus (EP13) was determined in an MT-4 cell line; conditions: Human immunodeficiency virus 1, MT4
Canis lupus familiaris [4] = experiment: Bioavailability in dog at 0.5 mg/kg dose co-administered with 4.0 mg/kg ritonavir; type: functional, organism-based
Procedure, shortened: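 Ritonavir-boosted bioavailability was calculated as the oral AUC with co-administered ritonavir divided by the IV AUC without ritonavir.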

Canis lupus familiaris [5] = experiment: Bioavailability in dog at 0.5 mg/kg dose; type: functional, organism-based
Canis lupus familiaris [6] = experiment: Half life in dogs at 0.5 mg/kg iv dose co-administered with ritonavir 4.0 mg/kg; type: functional, organism-based
Rattus norvegicus [7] = experiment: Bioavailability of the compound in rat was determined; Dose at 1.0 mg/kg; type: functional, organism-based
Rattus norvegicus [8] = experiment: Half life in rat was determined at a dose 1.0 mg/kg; type: functional, organism-based; design: dose 1 mg/kg
Rattus norvegicus [9] = experiment: Clearance in rats at 1.0 mg/kg iv dose; type: functional, organism-based; design: dose 1 mg/kg
Canis lupus familiaris [10] = experiment: Clearance in dogs at 0.5 mg/kg iv dose; type: functional, organism-based; design: dose 0.5 mg/kg
Canis lupus familiaris [11] = experiment: Half life in dogs at 0.5 mg/kg iv dose; type: functional, organism-based; design: dose 0.5 mg/kg
Rattus norvegicus [12] = experiment: Bioavailability in rats at 1.0 mg/kg iv dose; type: functional, organism-based
Canis lupus familiaris [13] = experiment: Clearance in dogs at 0.5 mg/kg dose; type: functional, organism-based; design: dose 0.5 mg/kg

SMILES	IC50 [1]	IC50 [2]	IC50 [3]	further results
Cc1cccc(C)c1OCC(=O)N[C@@H](Cc1ccccc1)[C@@H](O)C[C@H](Cc1ccccc1)NC(=O)[C@H](C(C)C)N1CCCNC1=O [LOPINAVIR]	> 1000 nM	40 nM	400 nM	
CC(C)CN(C[C@@H](O)[C@H](Cc1ccc(OCCCN)cc1)NC(=O)O[C@H]1CO[C@H]2OCC[C@H]21)S(=O)(=O)c1ccc2c(c1)OCO2	65 nM	67 nM	50 nM	
CNC(=O)NCCOc1ccc(C[C@H](NC(=O)O[C@H]2CO[C@H]3OCC[C@H]32)[C@H](O)CN(CC(C)C)S(=O)(=O)c2ccc3c(c2)OCO3)cc1	130 nM	200 nM	131 nM	
CC(C)CN(C[C@@H](O)[C@H](Cc1ccc(OCCN)cc1)NC(=O)O[C@H]1CO[C@H]2OCC[C@H]21)S(=O)(=O)c1ccc2c(c1)OCO2	130 nM	180 nM	150 nM	
Cc1c(O)cccc1C(=O)N[C@@H](CSc1ccccc1)[C@H](O)CN1C[C@H]2CCCC[C@H]2C[C@H]1C(=O)NC(C)(C)C [NELFINAVIR]	> 1000 nM	320 nM	450 nM	
CC(=O)NCCOc1ccc(C[C@H](NC(=O)O[C@H]2CO[C@H]3OCC[C@H]32)[C@H](O)CN(CC(C)C)S(=O)(=O)c2ccc3c(c2)OCO3)cc1	53 nM	140 nM	52 nM	
CC(C)CN(C[C@@H](O)[C@H](Cc1ccc(OCCCCNC(=O)N(C)C)cc1)NC(=O)O[C@H]1CO[C@H]2OCC[C@H]21)S(=O)(=O)c1ccc2c(c1)OCO2	32 nM	65 nM	22 nM	
COC(=O)N[C@H](C(=O)N[C@@H](Cc1ccccc1)[C@@H](O)CN(Cc1ccc(-c2ccccn2)cc1)NC(=O)[C@@H](NC(=O)OC)C(C)(C)C)C(C)(C)C [ATAZANAVIR]	70 nM	25 nM	93 nM	
CNC(=O)NCCCOc1ccc(C[C@H](NC(=O)O[C@H]2CO[C@H]3OCC[C@H]32)[C@H](O)CN(CC(C)C)S(=O)(=O)c2ccc3c(c2)OCO3)cc1	43 nM	119 nM	56 nM	
CC(C)(C)NC(=O)[C@@H]1CN(Cc2cccnc2)CCN1C[C@@H](O)C[C@@H](Cc1ccccc1)C(=O)N[C@H]1c2ccccc2C[C@H]1O [INDINAVIR]	440 nM	50 nM	330 nM	
CC(C)CN(C[C@@H](O)[C@H](Cc1ccc(OCCCCN)cc1)NC(=O)O[C@H]1CO[C@H]2OCC[C@H]21)S(=O)(=O)c1ccc2c(c1)OCO2	28 nM	15 nM	14 nM	
CC(C)CN(C[C@@H](O)[C@H](Cc1ccccc1)NC(=O)O[C@H]1CCOC1)S(=O)(=O)c1ccc(N)cc1 [AMPRENAVIR]	> 1000 nM	130 nM	440 nM	

Compounds with a lower IC50 [1], results first:

IC50 [1]	IC50 [2]	IC50 [3]	SMILES	further results
20 nM	57 nM	18 nM	CC(=O)NCCCOc1ccc(C[C@H](NC(=O)O[C@H]2CO[C@H]3OCC[C@H]32)[C@H](O)CN(CC(C)C)S(=O)(=O)c2ccc3c(c2)OCO3)cc1	
21 nM	41 nM	20 nM	CC(C)CN(C[C@@H](O)[C@H](Cc1ccc(OCCCNS(C)(=O)=O)cc1)NC(=O)O[C@H]1CO[C@H]2OCC[C@H]21)S(=O)(=O)c1ccc2c(c1)OCO2	
6.6 nM	2.6 nM	2.6 nM	COC(=O)NCCCCOc1ccc(C[C@H](NC(=O)O[C@H]2CO[C@H]3OCC[C@H]32)[C@H](O)CN(CC(C)C)S(=O)(=O)c2ccc3c(c2)OCO3)cc1	
22 nM	60 nM	26 nM	CNC(=O)NCCCCOc1ccc(C[C@H](NC(=O)O[C@H]2CO[C@H]3OCC[C@H]32)[C@H](O)CN(CC(C)C)S(=O)(=O)c2ccc3c(c2)OCO3)cc1	
15 nM	2.2 nM	19 nM	COC(=O)NCCCCC(C)(C)CN(C[C@@H](O)[C@H](Cc1ccccc1)NC(=O)O[C@H]1CO[C@H]2OCC[C@H]21)S(=O)(=O)c1ccc2c(c1)OCO2	
11 nM	25 nM	11 nM	CC(C)CN(C[C@@H](O)[C@H](Cc1ccc(OCCCNC(=O)N(C)C)cc1)NC(=O)O[C@H]1CO[C@H]2OCC[C@H]21)S(=O)(=O)c1ccc2c(c1)OCO2	
9.2 nM	15 nM	5.9 nM	CC(C)CN(C[C@@H](O)[C@H](Cc1ccc(OCCCCNS(C)(=O)=O)cc1)NC(=O)O[C@H]1CO[C@H]2OCC[C@H]21)S(=O)(=O)c1ccc2c(c1)OCO2	
11 nM	37 nM	9.1 nM	CC(C)CN(C[C@@H](O)[C@H](Cc1ccc(OCCNC(=O)N(C)C)cc1)NC(=O)O[C@H]1CO[C@H]2OCC[C@H]21)S(=O)(=O)c1ccc2c(c1)OCO2	
7.1 nM	3 nM	2.9 nM	COC(=O)NCCOc1ccc(C[C@H](NC(=O)O[C@H]2CO[C@H]3OCC[C@H]32)[C@H](O)CN(CC(C)C)S(=O)(=O)c2ccc3c(c2)OCO3)cc1	bioavailability (Canis lupus familiaris [4]): 33%; bioavailability (Canis lupus familiaris [5]): 0%; T1/2 (Canis lupus familiaris [6]): 36 min; bioavailability (Rattus norvegicus [7]): 1%; T1/2 (Rattus norvegicus [8]): 96 min; CL (mL.min-1.kg-1) (Rattus norvegicus [9]): 0.917; CL (mL.min-1.kg-1) (Canis lupus familiaris [10]): 1.13
7.1 nM	2.8 nM	2.6 nM	COC(=O)NCCCOc1ccc(C[C@H](NC(=O)O[C@H]2CO[C@H]3OCC[C@H]32)[C@H](O)CN(CC(C)C)S(=O)(=O)c2ccc3c(c2)OCO3)cc1	T1/2 (Canis lupus familiaris [11]): 66 min; bioavailability (Canis lupus familiaris [5]): 1%; bioavailability (Rattus norvegicus [12]): 3%; T1/2 (Rattus norvegicus [8]): 12 min; CL (mL.min-1.kg-1) (Rattus norvegicus [9]): 0.717; CL (mL.min-1.kg-1) (Canis lupus familiaris [13]): 0.5
16 nM	39 nM	13 nM	CC(=O)NCCCCOc1ccc(C[C@H](NC(=O)O[C@H]2CO[C@H]3OCC[C@H]32)[C@H](O)CN(CC(C)C)S(=O)(=O)c2ccc3c(c2)OCO3)cc1	
20 nM	62 nM	9.1 nM	CC(C)CN(C[C@@H](O)[C@H](Cc1ccc(OCCNS(C)(=O)=O)cc1)NC(=O)O[C@H]1CO[C@H]2OCC[C@H]21)S(=O)(=O)c1ccc2c(c1)OCO2	
